Experimental data gathered from unrelated publications.
Each line is one published result; the experiments were not run side by side.
Target: Mitogen-activated protein kinase kinase kinase 11 (MAP3K11, Homo sapiens, UniProt Q16584)
Effect on: enzyme activity
Action: inhibitor

CC(C)(C)c1nc2c(s1)c1nc(N)ncc1c1ccc(NS(=O)(=O)c3c(F)cccc3F)c(F)c12
remaining activity (radiometric; 1 µM): 22%

Oc1cccc(-c2nc(N3CCOCC3)c3oc4ncccc4c3n2)c1
remaining activity (10 µM): 57%

O=C(Nc1cnn(-c2csc(C(=O)NC3COC3)c2)c1)Nc1ccccc1Cl
remaining activity (5 µM): 93.5%

Brc1cnc(Nc2cccc(CN3CCOCC3)c2)nc1NCCc1c[nH]cn1
remaining activity (radiometric; 1 µM): 2%

FC(F)c1nc2ccccc2n1-c1nc(N2CCOCC2)nc(N2CCOCC2)n1
remaining activity (10 µM): 97%

COc1cc(Nc2cnc(C#N)c(O[C@H](C)CN(C)C)n2)ncc1-c1cnn(C)c1
remaining activity (radiometric; 10 µM): 69%

Cc1nn(CC(F)(F)F)cc1Nc1ncc(C2CC2)c(NCCc2c[nH]cn2)n1
remaining activity (radiometric; 1 µM): 91%

Cc1ccc(C(=O)Nc2ccc(CN3CCN(C)CC3)c(C(F)(F)F)c2)cc1C#Cc1cnc2cccnn12
remaining activity (23.5 nM): 98%

O=C(Nc1cccc(Nc2ncc(Br)c(NCCc3cnc[nH]3)n2)c1)N1CCCC1
remaining activity (radiometric; 1 µM): 2%

Cc1sc(C(=O)NC2COC2)cc1-n1cc(NC(=O)Nc2c(F)cccc2Cl)cn1
remaining activity (10 µM): 90.7%

CC(C)(O)[C@H]1CC[C@H](Nc2ccc3ncc(-c4cccc(C(F)(F)F)c4)n3n2)CC1
remaining activity (1 µM): 68.9%
